One data set deals with KG-1. In words: Antiproliferative activity against human KG1 cells after 72 hrs by CCK8 assay. The note with it: KG-1, 72 h.
The nature of data set [1]: Tmax in ICR(CD-1) mouse at 10 mg/kg, po administered via gavage by triple quadrupole mass spectrometric analysis. The class given is ADME, organism-based. Particulars: in vivo. In a few lines: (§1)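 Dosed by gavage at 1 mg/mL in 1% Tween80/water to male ICR mice, 18-22 g, n=3. Blood taken at 0.25, 0.5, 1, 2, 4, 8 and 24 h. Plasma precipitated with methanol:acetonitrile (1:1) containing internal standard, then UPLC-MS/MS on a C18 column with an ammonium acetate/formic acid–acetonitrile gradient. Tmax read directly from the data; MRT calculated per animal from concentration–time curves.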

Data set [2] in a line: MRT in ICR(CD-1) mouse at 10 mg/kg, po administered via gavage by triple quadrupole mass spectrometric analysis. The class given is ADME, organism-based. Particulars: in vivo. The method, boiled down: as §1
The nature of data set [3]: Half life in ICR(CD-1) mouse at 10 mg/kg, po administered via gavage by triple quadrupole mass spectrometric analysis. The class given is ADME, organism-based. Particulars: in vivo. In a few lines: (§2)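 Oral gavage at 1 mg/mL in 1% Tween80/water to male ICR mice (18-22 g, n=3). Plasma sampled at 0.25, 0.5, 1, 2, 4, 8 and 24 h, protein precipitated with methanol:acetonitrile (1:1) containing internal standard, and quantified by UPLC-triple quadrupole MS. AUC and MRT were taken from per-animal time-concentration curves. Cmax is the maximum plasma level and Tmax the time to reach it.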

Data set [4] has as its target T1, Discoidin domain-containing receptor 2 (Homo sapiens, UniProt Q16832).
T1 sequence (Q16832 whole entry): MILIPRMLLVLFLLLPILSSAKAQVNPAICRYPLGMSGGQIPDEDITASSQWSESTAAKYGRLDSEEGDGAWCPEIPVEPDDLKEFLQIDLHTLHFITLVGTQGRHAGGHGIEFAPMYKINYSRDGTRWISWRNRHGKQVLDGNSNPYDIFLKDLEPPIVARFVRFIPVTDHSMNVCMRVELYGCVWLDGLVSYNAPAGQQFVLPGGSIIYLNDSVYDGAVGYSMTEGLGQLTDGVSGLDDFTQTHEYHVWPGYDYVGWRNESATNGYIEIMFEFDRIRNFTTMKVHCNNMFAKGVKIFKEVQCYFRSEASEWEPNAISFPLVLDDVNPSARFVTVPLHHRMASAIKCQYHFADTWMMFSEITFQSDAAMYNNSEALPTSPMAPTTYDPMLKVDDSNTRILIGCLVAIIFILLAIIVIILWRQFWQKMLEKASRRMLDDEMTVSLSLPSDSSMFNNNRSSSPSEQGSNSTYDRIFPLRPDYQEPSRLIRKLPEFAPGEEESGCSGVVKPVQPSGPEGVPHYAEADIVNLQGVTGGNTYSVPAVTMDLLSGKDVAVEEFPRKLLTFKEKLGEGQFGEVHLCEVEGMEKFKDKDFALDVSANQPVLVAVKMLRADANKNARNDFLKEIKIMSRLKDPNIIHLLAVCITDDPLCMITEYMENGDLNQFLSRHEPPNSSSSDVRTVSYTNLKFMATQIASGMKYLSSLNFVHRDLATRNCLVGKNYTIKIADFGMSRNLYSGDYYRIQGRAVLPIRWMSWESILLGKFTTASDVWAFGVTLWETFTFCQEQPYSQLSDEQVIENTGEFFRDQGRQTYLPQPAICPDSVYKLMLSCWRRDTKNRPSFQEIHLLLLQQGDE
In words: Inhibition of DDR2 (unknown origin) using poly (Glu, Tyr) 4:1 substrate after 60 mins by ELISA.

Data set [5] relates to NCI-H2286. In words: Antiproliferative activity against human NCI-H2286 cells after 72 hrs by CCK8 assay. The note with it: NCI-H2286, 72 h. For orientation: Tetrazolium assays rely on reduction of a dye to a coloured formazan, in cell work by metabolically active cells.
A short description of data set [6]: Cmax in ICR(CD-1) mouse at 10 mg/kg, po administered via gavage by triple quadrupole mass spectrometric analysis. The class given is ADME, organism-based. Details: dose 10 mg/kg, route oral. The note with it: in vivo. In a few lines: as §2
Data set [7] in a line: AUC (0 to infinity) in ICR(CD-1) mouse at 10 mg/kg, po administered via gavage by triple quadrupole mass spectrometric analysis. The class given is ADME, organism-based. Details: dose 10 mg/kg, route oral, time infinity. The note with it: in vivo. In a few lines: as §2
The nature of data set [8]: AUC (0 to t) in ICR(CD-1) mouse at 10 mg/kg, po administered via gavage by triple quadrupole mass spectrometric analysis. Particulars: in vivo. The class given is ADME, organism-based. The method, boiled down: as §2
For data set [9], the target named is T2, Discoidin domain-containing receptor 2 (Homo sapiens) (UniProt Q16832).
T2 sequence (whole entry): T1 sequence (Q16832 whole entry)
In words: Inhibition of DDR2 (unknown origin) at 100 nM using poly (Glu, Tyr) 4:1 substrate after 60 mins by ELISA relative to control. The method, boiled down: (§3)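 ELISA with purified recombinant DDR2 on poly(Glu,Tyr) 4:1 precoated at 20 µg/mL. 10 µM ATP in HEPES pH 7.4 buffer with MgCl2, MnCl2, Na3VO4 and DTT, 1% DMSO; 60 min at 37 °C. Phosphotyrosine detected by PY99 and HRP anti-mouse IgG with o-phenylenediamine at A490. Inhibition = 1−A490/A490control; two separate experiments.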

The subject of data set [10] is NCI-H2286. The data set can be described thus: Antiproliferative activity against human NCI-H2286 cells at 100 nM after 72 hrs by CCK8 assay relative to control. The class given is functional.
Data set [11] deals with T2, Discoidin domain-containing receptor 2 (Homo sapiens). In words: Inhibition of DDR2 (unknown origin) at 1000 nM using poly (Glu, Tyr) 4:1 substrate after 60 mins by ELISA relative to control. In a few lines: as §3
(An ELISA detects its analyte on a solid surface through an enzyme-linked reagent.)

Consider 19 molecules from ChEMBL document CHEMBL4411287, “Discovery and optimization of a series of 3-substituted indazole derivatives as multi-target kinase inhibitors for the treatment of lung squamous cell carcinoma” (Eur J Med Chem, 2019).

Bounds are passed on as bounds.

Broadly, the IC50 is the concentration that gives 50% inhibition. High values mean a need for much substance, low ones inhibition by little substance. The term Tmax denotes the time at which the peak concentration occurs. Usually MRT stands for the average time that molecules of a dose stay in the body. As a reminder, the half-life is the time in which the quantity being followed falls by half. For orientation: Cmax means the maximum level reached in the sampled fluid or tissue. Usually AUC(0-inf) stands for the area under the concentration-time curve extrapolated to infinity. For orientation: AUC(0-t) means the area under the concentration-time curve up to a stated or last time point. By inhibition is commonly meant the relative decrease from the control value, in per cent. Higher therefore signals a strong effect.

Regarding `Cc1ccc(C(=O)Nc2cccc(C(F)(F)F)c2)cc1-c1ccc2c(-c3cnn(C)c3)n[nH]c2c1`, the IC50 stood at 0.0657 µM with KG-1, 0.0044 µM in data set [4] and 0.0243 µM in the data set on NCI-H2286 [5]. In [1], the Tmax came out at 1.17 h. The MRT in data set [2] is 3.26 h. The half-life in [3] is 2.75 h. This molecule also registered a Cmax in data set [6] of 0.89 µg/mL. Also, the AUC(0-inf) in data set [7] turned out to be 3.48 µg·h/mL. Moreover, the AUC(0-t) in [8] came to 3.48 µg·h/mL.

In data set [4], `Cc1ccc(C(=O)Nc2cccc(C(C)(C)C#N)c2)cc1-c1ccc2cn[nH]c2c1` gave an IC50 of 0.0027 µM.

On to `Cc1ccc(C(=O)Nc2cc(CN3CCN(C)CC3)cc(C(F)(F)F)c2)cc1-c1ccc2cn[nH]c2c1`, for which, in [4], the IC50 worked out at 0.0047 µM.

For `Cc1ccc(C(=O)Nc2cccc(C(F)(F)F)c2)cc1-c1ccc2c(-c3cnn(CC(=O)N(C)C)c3)n[nH]c2c1`, the IC50 with KG-1 is 0.441 µM; in [4], 0.0027 µM; in the data set on NCI-H2286 [5] it was more than 1 µM.

In [9], `Cc1ccc(C(=O)NCc2cccc(N3CCN(C)CC3)c2)cc1-c1ccc2cn[nH]c2c1` showed an inhibition of 23.2%.

In the case of `Cc1ccc(C(=O)Nc2cccc(C(F)(F)F)c2)cc1-c1ccc2c(-c3cnn(CCN4CCOCC4)c3)n[nH]c2c1`, the IC50 is 0.114 µM with KG-1 and 0.0026 µM in data set [4]. Besides, the Activity with NCI-H2286 [10] was 49%.

Regarding `Cn1ncc2ccc(-c3cccc(NC(=O)c4cccc(C(F)(F)F)c4)c3)cc21`, the values for the inhibition in [11] and in data set [9] were 29.8% and 7.6%, respectively.

Turning to `Cc1ccc(C(=O)Nc2cccc(C(F)(F)F)c2)cc1-c1ccc2c(-c3ccc(N4CCOCC4)cc3)n[nH]c2c1`, the IC50 was 0.561 µM in the data set with KG-1, 0.0216 µM in data set [4] and 0.14 µM with NCI-H2286 [5].

On to `Cc1ccc(C(=O)Nc2cccc(CN3CCN(C)CC3)c2)cc1-c1ccc2cn[nH]c2c1`, for which the IC50 in data set [4] was determined as 0.0759 µM.

For `Cc1ccc(C(=O)Nc2cccc(C(F)(F)F)c2)cc1-c1ccc2c(-c3ccc(N4CCC(N5CCOCC5)CC4)cc3)n[nH]c2c1`, the values for the IC50 (in the data set with KG-1; in data set [4]) were 0.177 µM and 0.0087 µM, respectively.

In data set [9], `Cc1ccc(C(=O)Nc2cccc(N3CCN(C)CC3)c2)cc1-c1ccc2cn[nH]c2c1` displayed an inhibition of 37.3%.

For `O=C(Nc1ccc(Cl)c(-c2ccc3cn[nH]c3c2)c1)c1cccc(C(F)(F)F)c1`, in [4], inhibition was half-maximal at 0.0095 µM (IC50).

In data set [4], `Cc1ccc(C(=O)Nc2ccc(CN3CCN(C)CC3)cc2)cc1-c1ccc2cn[nH]c2c1` came in with an IC50 of 0.0067 µM.

The molecule `Cc1ccc(C(=O)Nc2cc(CN3CCN(C4CCCC4)CC3)cc(C(F)(F)F)c2)cc1-c1ccc2cn[nH]c2c1` had an IC50 in data set [4] of 0.007 µM.

Take `CCCn1cc(-c2n[nH]c3cc(-c4cc(C(=O)Nc5cccc(C(F)(F)F)c5)ccc4C)ccc23)cn1`: the IC50 in the data set on KG-1 worked out at 0.358 µM; in [4], 0.0032 µM. In the data set with NCI-H2286 [10], the Activity is on record as 41%.

Turning to `Cc1ccc(C(=O)Nc2cccc(C(F)(F)F)c2)cc1-c1ccc2c(-c3cnn(CC(C)O)c3)n[nH]c2c1` (stereo unspecified), the IC50 with KG-1 was 0.339 µM; in [4], 0.0037 µM; in the data set on NCI-H2286 [5] it was 0.196 µM. Also, the Tmax in data set [1] came out at 0.25 h. The molecule further displayed an MRT in data set [2] of 1.37 h. Further, in [3], the half-life is 0.75 h. The same molecule showed a Cmax in data set [6] of 0.202 µg/mL. In data set [7], this molecule yielded an AUC(0-inf) of 0.334 µg·h/mL. In data set [8], this molecule came in with an AUC(0-t) of 0.324 µg·h/mL.

Consider `Cc1ccc(C(=O)Nc2cccc(C(F)(F)F)c2)cc1-c1ccc2c(-c3ccc(N4CCN(C)CC4)cc3)n[nH]c2c1`, for which the IC50 with KG-1 came out at 0.136 µM; in data set [4] it was 0.0088 µM; in the data set on NCI-H2286 [5] it was 0.0895 µM. Moreover, the Tmax in data set [1] amounted to 1.33 h. The same molecule returned a Cmax in data set [6] of 0.0159 µg/mL. Besides, the AUC(0-t) in [8] was found to be 0.044 µg·h/mL.

In data set [4], `Cc1ccc(C(=O)Nc2cc(CN3CCN(CCO)CC3)cc(C(F)(F)F)c2)cc1-c1ccc2cn[nH]c2c1` gave an IC50 of 0.0034 µM.

Take `O=C(Nc1cccc(-c2ccc3cn[nH]c3c2)c1)Nc1cccc(C(F)(F)F)c1`: the inhibition in [11] turned out to be 53.3%; in [9] it was 20.1%.
